Measurements gathered from unrelated publications.
Compare with care: the assays were run in different laboratories.
Target: Serine/threonine-protein kinase TBK1 (TBK1, Homo sapiens, UniProt Q9UHD2)
Sequence (Q9UHD2 1-729, as in one of the studies): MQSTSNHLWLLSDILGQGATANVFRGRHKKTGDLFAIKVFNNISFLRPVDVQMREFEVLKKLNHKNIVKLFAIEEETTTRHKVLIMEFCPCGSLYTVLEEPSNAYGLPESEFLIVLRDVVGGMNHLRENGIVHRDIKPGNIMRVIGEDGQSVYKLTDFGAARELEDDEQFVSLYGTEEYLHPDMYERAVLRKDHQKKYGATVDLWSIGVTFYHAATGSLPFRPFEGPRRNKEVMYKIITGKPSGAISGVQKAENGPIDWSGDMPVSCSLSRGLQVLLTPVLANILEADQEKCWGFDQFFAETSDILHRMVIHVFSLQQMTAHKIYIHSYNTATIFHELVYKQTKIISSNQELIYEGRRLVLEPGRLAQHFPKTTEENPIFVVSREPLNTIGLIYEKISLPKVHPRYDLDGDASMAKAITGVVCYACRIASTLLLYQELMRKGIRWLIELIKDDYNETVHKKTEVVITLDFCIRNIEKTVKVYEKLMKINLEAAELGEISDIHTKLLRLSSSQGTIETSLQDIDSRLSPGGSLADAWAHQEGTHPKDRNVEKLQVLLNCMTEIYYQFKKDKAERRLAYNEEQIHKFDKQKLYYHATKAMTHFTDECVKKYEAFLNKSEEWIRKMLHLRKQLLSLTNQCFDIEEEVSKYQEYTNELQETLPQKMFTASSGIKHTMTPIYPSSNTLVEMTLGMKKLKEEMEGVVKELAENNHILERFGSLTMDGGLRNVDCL

| Compound | assay | setting | quantity | value |
| --- | --- | --- | --- | --- |
| CC#CC(=O)N1CCC[C@H]1c1nc(-c2ccc(C(=O)Nc3ccccn3)cc2)c2c(N)nccn12 | enzyme activity, inhibitor | 1 µM | inhibition | 5% |
| C[C@H]1CC[C@H](n2c3cnccc3c3cnc(Nc4ccc5c(n4)CCN(C(=O)CO)C5)nc32)CC1 | cell-free assay | 1 µM | remaining signal | 100% |
| C=CC(=O)N1CCC([C@@H]2CCNc3c(C(N)=O)c(-c4ccc(Oc5ccccc5)cc4)nn32)CC1 | enzyme activity, inhibitor | 1 µM | inhibition | 15% |
| Cc1cc(O)c(-c2ccc([C@@H](C)CN(C)C)cc2)c2c1[nH]c(=O)c1sccc12 | enzyme activity, inhibitor | 0.1 µM | inhibition | -4.68% |
| CCCCC(=O)Nc1ccc(-c2ccc3ncn(CCC)c(=O)c3c2)cn1 | binding, competition with immobilised ligand | 0.5 µM | remaining binding | 100% |
| COc1ccc2[nH]c3c4[nH]c5ccc(OC)cc5c4c4c(c3c2c1)C(=O)NC4=O | binding | 1 µM | remaining binding | 59% |
| C#Cc1cc(-c2cc(Nc3nc(N[C@@H](C)c4ccc(F)cn4)ncc3Cl)n[nH]2)ccc1C=O | enzyme activity, inhibitor | 0.2 µM | inhibition | 5.56% |
| CC(C)S(=O)(=O)c1ccc2nccc(Nc3ccc4sc(C5CCCC5)nc4c3)c2c1 | enzyme activity, inhibitor | 1 µM | activity vs control | 114% |
